Test results taken from ChEMBL document CHEMBL4334471, “Discovery of 1,8-disubstituted-[1,2,3]triazolo[4,5-c]quinoline derivatives as a new class of Hippo signaling pathway inhibitors” (Bioorg Med Chem Lett, 2019).

Experiments:
[1] = target: Protein kinase C delta type (Homo sapiens) (UniProt Q05655); assay: Inhibition of recombinant human PKCdelta (2 to end residues) assessed as residual activity at 10 uM using ERMRPRKRQGSVRR as substrate incubated for 40 mins in presence of [gamma33P]ATP by scintillation counting based radiometry assay relative to control
[2] = test system: Hepatocyte growth factor receptor (Homo sapiens), P08581 [Y1230D]; assay: Inhibition of recombinant human MET A1209G/V1290L/Y1248D mutant (974 to end residues) assessed as residual activity at 10 uM using KKKGQEEEYVFIE as substrate incubated for 40 mins in presence of [gamma-33ATP by scintillation counting based radiometry assay relative to control
[3] = target: Serine/threonine-protein kinase WNK4 (Homo sapiens) (UniProt Q96J92); assay: Inhibition of recombinant human WNK4 (A31 to D461 residues) assessed as residual activity at 10 uM using myelin basic protein as substrate incubated for 40 mins in presence of [gamma33P]ATP by scintillation counting based radiometry assay relative to control
[4] = target: Proto-oncogene tyrosine-protein kinase receptor Ret (Homo sapiens) (UniProt P07949); assay: Inhibition of recombinant human Ret (658 to end residues) assessed as residual activity at 10 uM using KKKSPGEYVNIEFG as substrate incubated for 40 mins in presence of [gamma33P]ATP by scintillation counting based radiometry assay relative to control
[5] = target: MAP/microtubule affinity-regulating kinase 3 (Homo sapiens) (UniProt P27448); assay: Inhibition of recombinant full length human MARK3 assessed as residual activity at 10 uM using KKKVSRSGLYRSPSMPENLNRPR as substrate incubated for 40 mins in presence of [gamma-33ATP by scintillation counting based radiometry assay relative to control
[6] = species: Homo sapiens; assay: Inhibition of recombinant human DDR1 V833L mutant (492 to end residues) assessed as residual activity at 10 uM using KKKSPGEYVNIEF as substrate at 40 mins in presence of [gamma-33ATP] by scintillation counting based radiometry assay relative to control
[7] = target: Myosin light chain kinase, smooth muscle (Homo sapiens) (UniProt Q15746); assay: Inhibition of recombinant human MLCK (1425 to 1771 residues) assessed as residual activity at 10 uM using […] incubated for 40 mins in presence of [gamma-33ATP by scintillation counting based radiometry assay relative to control
[8] = test system: Epidermal growth factor receptor (Homo sapiens), P00533 [L861Q]; assay: Inhibition of recombinant human EGFR L861Q mutant (696 to end residues) assessed as residual activity at 10 uM using poly(Glu, Tyr) 4:1 as substrate at 40 mins in presence of [gamma-33ATP] by scintillation counting based radiometry assay relative to control
[9] = species: Homo sapiens; assay: Inhibition of recombinant human Ros V2262A mutant (1883 to end residues) assessed as residual activity at 10 uM using KKKSPGEYVNIEFG as substrate incubated for 40 mins in presence of [gamma33P]ATP by scintillation counting based radiometry assay relative to control
[10] = target: Tyrosine-protein kinase BTK (Homo sapiens) (UniProt Q06187); assay: Inhibition of recombinant full length human BTK assessed as residual activity at 10 uM using KVEKIGEGTYGVVYK substrate incubated for 40 mins in presence of [gamma-33ATP] by scintillation counting based radiometry assay relative to control
[11] = target: Mitogen-activated protein kinase kinase kinase 3 (Homo sapiens) (UniProt Q99759); assay: Inhibition of recombinant full length human MEKK3 assessed as residual activity at 10 uM using myelin basic protein as substrate incubated for 120 mins in presence of [gamma-33ATP by scintillation counting based radiometry assay relative to control
[12] = target: Serine/threonine-protein kinase 26 (Homo sapiens) (UniProt Q9P289); assay: Inhibition of recombinant human MST4 (4 to 304 residues) assessed as residual activity at 10 uM using RLGRDKYKTLRQI as substrate measured after 40 mins in presence of [gamma33P]ATP by scintillation counting based radiometry assay relative to control
[13] = test system: Serine/threonine-protein kinase Sgk2 (Homo sapiens), Q9HBY8 [S416D]; assay: Inhibition of recombinant human SGK2 S416D mutant (54 to end residues) assessed as residual activity at 10 uM using GRPRTSSFAEGKK as substrate incubated for 40 mins in presence of [gamma33P]ATP by scintillation counting based radiometry assay relative to control
[14] = target: Mitogen-activated protein kinase 8 (Homo sapiens) (UniProt P45983); assay: Inhibition of human JNK1alpha1 assessed as residual activity at 10 uM using ATF2 as substrate after 40 mins by [gamma-33ATP] radiometric assay relative to control
[15] = target: Serine/threonine-protein kinase LATS2 (Homo sapiens, UniProt Q9NRM7); assay: Binding affinity to wild-type human partial length LATS2 (Q641 to V1088 residues) expressed in mammalian expression system assessed as dissociation constant by Kinomescan method
Outline: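 KINOMEscan competition binding assay. Kinase bound at each concentration of test compound was quantified by qPCR and plotted against log10 compound concentration to derive Kd.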

[16] = target: Protein kinase C iota type (Homo sapiens) (UniProt P41743); assay: Inhibition of recombinant full-length human PKCiota assessed as residual activity at 10 uM using ERMRPRKRQGSVRRRV as substrate incubated for 40 mins in presence of [gamma33P]ATP by scintillation counting based radiometry assay relative to control
[17] = target: Dual specificity tyrosine-phosphorylation-regulated kinase 2 (Homo sapiens) (UniProt Q92630); assay: Inhibition of recombinant human DYRK2 assessed as residual activity at 10 uM using casein as substrate at 40 mins in presence of [gamma-33ATP] by scintillation counting based radiometry assay relative to control
[18] = target: Mitogen-activated protein kinase 12 (Homo sapiens) (UniProt P53778); assay: Inhibition of recombinant human full length SAPK3 assessed as residual activity at 10 uM using myelin basic protein as substrate incubated for 40 mins in presence of [gamma33P]ATP by scintillation counting based radiometry assay relative to control
[19] = test system: Dual specificity protein kinase TTK (Homo sapiens), P33981 [S389A]; assay: Inhibition of recombinant full-length human TTK S389A mutant assessed as residual activity at 10 uM using MBP as substrate incubated for 40 mins in presence of [gamma33P]ATP by scintillation counting based radiometry assay relative to control
[20] = target: Dual specificity mitogen-activated protein kinase kinase 1 (Homo sapiens) (UniProt Q02750); assay: Inhibition of recombinant human MEK1 assessed as residual activity at 10 uM using inactive MAPK2 as substrate incubated for 40 mins in presence of [gamma-33ATP by scintillation counting based radiometry assay relative to control
[21] = target: Mitogen-activated protein kinase kinase kinase 9 (Homo sapiens) (UniProt P80192); assay: Inhibition of recombinant human MLK1 (134 to 414 residues) assessed as residual activity at 10 uM using casein as substrate incubated for 40 mins in presence of [gamma-33ATP by scintillation counting based radiometry assay relative to control

Sequence of Mitogen-activated protein kinase 12 (Homo sapiens) (P53778 whole entry): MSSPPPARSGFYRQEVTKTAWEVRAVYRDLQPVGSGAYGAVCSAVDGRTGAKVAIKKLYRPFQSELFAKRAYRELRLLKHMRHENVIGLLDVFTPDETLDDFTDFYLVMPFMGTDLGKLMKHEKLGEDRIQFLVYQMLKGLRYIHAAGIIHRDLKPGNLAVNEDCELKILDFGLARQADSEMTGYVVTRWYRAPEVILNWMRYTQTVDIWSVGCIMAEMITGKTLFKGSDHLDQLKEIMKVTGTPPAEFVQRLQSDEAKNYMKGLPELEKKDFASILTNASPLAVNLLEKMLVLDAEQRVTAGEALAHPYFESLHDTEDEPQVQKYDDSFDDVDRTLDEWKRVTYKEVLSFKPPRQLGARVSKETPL
Sequence of Protein kinase C iota type (Homo sapiens) (P41743 whole entry): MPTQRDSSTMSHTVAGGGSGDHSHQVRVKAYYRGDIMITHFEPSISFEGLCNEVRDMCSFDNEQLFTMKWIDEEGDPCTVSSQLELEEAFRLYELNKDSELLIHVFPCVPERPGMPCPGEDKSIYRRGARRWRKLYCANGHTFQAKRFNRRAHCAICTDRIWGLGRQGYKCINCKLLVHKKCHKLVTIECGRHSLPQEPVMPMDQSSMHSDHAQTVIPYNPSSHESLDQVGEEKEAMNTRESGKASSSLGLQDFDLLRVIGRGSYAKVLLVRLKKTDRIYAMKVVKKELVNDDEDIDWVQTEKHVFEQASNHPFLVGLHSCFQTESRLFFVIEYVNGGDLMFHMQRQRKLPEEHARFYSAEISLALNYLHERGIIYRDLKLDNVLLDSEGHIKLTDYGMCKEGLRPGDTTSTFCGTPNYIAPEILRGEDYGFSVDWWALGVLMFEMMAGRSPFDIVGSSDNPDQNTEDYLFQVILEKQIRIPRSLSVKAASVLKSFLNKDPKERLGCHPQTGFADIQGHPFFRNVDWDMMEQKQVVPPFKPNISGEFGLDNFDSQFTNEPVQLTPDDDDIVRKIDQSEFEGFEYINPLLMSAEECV
Sequence of Mitogen-activated protein kinase 8 (Homo sapiens) (P45983 whole entry, the tested form may be a part): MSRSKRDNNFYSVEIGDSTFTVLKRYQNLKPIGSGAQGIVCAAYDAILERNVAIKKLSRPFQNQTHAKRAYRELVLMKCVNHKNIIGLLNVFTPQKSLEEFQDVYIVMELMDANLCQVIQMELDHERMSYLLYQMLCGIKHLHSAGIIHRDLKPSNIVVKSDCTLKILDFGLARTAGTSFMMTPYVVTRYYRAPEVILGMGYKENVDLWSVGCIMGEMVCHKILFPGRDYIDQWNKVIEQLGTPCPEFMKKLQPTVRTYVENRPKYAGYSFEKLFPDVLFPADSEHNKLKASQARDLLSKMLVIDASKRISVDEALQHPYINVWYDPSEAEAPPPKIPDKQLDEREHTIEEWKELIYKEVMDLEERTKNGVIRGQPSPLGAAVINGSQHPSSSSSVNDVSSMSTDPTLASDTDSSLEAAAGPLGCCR
Sequence of Dual specificity mitogen-activated protein kinase kinase 1 (Homo sapiens) (Q02750 whole entry, the tested form may be a part): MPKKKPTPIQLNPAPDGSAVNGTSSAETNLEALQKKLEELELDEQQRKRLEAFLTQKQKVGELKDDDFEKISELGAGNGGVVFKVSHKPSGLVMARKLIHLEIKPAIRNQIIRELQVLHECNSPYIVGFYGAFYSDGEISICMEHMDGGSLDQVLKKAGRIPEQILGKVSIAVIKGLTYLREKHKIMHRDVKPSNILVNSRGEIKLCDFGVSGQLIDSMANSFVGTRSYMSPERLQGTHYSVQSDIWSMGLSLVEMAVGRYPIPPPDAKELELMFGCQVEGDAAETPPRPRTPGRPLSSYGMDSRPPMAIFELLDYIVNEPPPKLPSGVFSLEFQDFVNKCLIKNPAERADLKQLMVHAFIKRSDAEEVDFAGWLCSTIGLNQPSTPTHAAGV
Sequence of Serine/threonine-protein kinase Sgk2 (Homo sapiens), Q9HBY8 [S416D] (Q9HBY8 1-367 with tags or gaps S416D): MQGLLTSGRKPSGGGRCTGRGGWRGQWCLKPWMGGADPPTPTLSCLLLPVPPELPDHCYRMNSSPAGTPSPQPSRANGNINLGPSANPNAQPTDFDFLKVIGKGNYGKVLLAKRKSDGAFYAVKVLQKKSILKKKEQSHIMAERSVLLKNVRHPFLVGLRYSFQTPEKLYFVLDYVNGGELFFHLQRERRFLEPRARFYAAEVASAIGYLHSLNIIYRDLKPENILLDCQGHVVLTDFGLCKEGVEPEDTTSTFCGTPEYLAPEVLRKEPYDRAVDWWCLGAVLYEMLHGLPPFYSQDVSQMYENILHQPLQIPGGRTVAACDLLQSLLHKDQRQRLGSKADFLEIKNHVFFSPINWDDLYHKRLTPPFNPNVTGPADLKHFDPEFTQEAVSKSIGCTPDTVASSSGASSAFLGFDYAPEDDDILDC
Sequence of Dual specificity protein kinase TTK (Homo sapiens), P33981 [S389A] (P33981 whole entry S389A): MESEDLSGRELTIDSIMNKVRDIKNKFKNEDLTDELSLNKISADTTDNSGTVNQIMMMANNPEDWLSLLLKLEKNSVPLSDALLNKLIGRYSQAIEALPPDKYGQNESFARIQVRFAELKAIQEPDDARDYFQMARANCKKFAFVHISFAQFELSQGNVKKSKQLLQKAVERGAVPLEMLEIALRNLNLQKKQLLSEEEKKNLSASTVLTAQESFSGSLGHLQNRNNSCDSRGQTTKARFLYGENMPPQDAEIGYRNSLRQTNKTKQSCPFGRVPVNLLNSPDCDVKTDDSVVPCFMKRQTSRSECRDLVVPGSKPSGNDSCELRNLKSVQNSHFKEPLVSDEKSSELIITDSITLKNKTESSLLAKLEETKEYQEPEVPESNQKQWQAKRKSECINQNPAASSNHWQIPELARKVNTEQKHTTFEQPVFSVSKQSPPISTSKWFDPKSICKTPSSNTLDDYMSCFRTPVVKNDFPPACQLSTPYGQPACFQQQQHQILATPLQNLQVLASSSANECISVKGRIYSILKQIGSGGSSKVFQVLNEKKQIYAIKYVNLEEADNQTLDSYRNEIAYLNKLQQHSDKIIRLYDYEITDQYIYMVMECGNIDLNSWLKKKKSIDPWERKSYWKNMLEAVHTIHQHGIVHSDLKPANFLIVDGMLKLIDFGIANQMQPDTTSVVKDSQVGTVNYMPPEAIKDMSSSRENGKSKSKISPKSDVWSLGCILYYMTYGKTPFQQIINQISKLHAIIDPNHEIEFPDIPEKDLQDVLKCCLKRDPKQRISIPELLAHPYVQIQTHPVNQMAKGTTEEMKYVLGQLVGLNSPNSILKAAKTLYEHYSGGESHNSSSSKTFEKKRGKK
Sequence of Serine/threonine-protein kinase WNK4 (Homo sapiens) (Q96J92 whole entry, the tested form may be a part): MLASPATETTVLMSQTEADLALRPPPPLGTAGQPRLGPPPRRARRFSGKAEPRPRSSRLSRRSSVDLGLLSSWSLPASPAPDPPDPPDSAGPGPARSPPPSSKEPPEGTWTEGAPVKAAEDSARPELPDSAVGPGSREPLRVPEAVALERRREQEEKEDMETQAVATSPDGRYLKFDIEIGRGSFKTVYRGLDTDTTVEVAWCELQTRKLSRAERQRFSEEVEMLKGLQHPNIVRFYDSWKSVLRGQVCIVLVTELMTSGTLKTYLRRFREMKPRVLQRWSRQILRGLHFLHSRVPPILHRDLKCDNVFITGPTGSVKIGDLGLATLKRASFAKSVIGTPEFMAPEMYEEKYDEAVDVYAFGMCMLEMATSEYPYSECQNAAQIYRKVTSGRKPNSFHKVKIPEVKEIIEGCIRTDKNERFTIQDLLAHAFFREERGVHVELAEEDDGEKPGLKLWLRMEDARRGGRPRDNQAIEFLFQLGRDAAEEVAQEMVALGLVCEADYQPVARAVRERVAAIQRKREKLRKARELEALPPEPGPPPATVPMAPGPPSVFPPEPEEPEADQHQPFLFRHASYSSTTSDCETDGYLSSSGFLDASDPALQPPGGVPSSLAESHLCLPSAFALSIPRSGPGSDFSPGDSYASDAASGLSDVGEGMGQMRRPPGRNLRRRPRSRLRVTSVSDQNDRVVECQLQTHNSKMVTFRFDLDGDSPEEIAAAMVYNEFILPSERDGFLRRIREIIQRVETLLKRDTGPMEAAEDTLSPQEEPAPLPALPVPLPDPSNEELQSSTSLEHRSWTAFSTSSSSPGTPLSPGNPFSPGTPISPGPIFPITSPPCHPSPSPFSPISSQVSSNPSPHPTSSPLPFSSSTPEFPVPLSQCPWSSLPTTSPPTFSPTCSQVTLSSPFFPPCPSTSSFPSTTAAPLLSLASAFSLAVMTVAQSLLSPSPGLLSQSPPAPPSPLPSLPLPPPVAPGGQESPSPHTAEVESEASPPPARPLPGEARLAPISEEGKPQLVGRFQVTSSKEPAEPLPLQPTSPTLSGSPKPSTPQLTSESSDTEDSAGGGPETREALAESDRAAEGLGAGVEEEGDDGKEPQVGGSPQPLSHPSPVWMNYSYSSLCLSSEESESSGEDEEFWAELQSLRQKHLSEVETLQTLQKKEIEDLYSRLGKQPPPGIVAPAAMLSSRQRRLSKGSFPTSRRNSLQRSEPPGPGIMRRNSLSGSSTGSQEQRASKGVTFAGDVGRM
Sequence of Tyrosine-protein kinase BTK (Homo sapiens) (Q06187 whole entry): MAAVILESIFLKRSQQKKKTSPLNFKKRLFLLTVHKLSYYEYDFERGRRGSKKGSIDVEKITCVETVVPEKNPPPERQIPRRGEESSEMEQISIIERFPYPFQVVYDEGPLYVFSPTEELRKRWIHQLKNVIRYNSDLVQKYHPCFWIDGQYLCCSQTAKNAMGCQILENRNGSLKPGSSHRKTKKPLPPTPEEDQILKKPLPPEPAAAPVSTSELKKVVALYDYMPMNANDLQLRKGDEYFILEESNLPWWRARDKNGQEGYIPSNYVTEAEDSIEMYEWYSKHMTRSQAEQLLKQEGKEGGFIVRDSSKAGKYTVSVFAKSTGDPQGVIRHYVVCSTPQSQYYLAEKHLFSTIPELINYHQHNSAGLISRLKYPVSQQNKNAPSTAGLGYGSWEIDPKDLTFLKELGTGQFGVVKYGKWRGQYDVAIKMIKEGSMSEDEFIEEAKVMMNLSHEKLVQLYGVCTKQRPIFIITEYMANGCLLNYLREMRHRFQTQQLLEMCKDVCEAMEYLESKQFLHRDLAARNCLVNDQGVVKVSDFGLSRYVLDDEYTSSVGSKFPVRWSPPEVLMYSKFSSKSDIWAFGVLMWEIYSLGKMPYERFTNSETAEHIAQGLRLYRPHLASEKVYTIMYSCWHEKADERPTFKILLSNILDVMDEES

`C[C@@H](c1ccccc1)n1nnc2cnc3ccc(-c4cnc5[nH]ccc5c4)cc3c21` showed an Activity [1] of 91%, an Activity [2] of 70% and an Activity [3] of 96%. It also gave an Activity [4] of 57%, an Activity [5] of 91% and an Activity [6] of 3%. The Activity [7] was 61%, the Activity [8] was 70% and the Activity [9] was 102%. It also gave an Activity [10] of 17%, an Activity [11] of 92% and an Activity [12] of 69%. For the same compound, the Activity [13] was 36%, the Activity [14] was 105% and the Kd [15] was > 10 µM. It also gave an Activity [16] of 81%, an Activity [17] of 94% and an Activity [18] of 91%. It also gave an Activity [19] of 2%, an Activity [20] of 85% and an Activity [21] of 41%.
